HMGR II inh – inhibitors of E. faecalis class II HMGR, primary screen, biochemical, Enterococcus faecalis. HMG-CoA reductase (Enterococcus faecalis, mvaE). purified E. faecalis HMGR, NADPH absorbance 340 nm kinetic. inhibition, % at 10 µM. hit rate 0.41% among 190,000. AID 1066, 2008;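 active = inhibition above a set limit, the median over all tested compounds plus 3 SD, cut at about 9.5% in these data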;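 note: enzyme runs in reverse so mevalonate oxidation gives rising NADPH absorbance; 0% = complete reaction with DMSO and 100% = background rate lacking mevalonate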
Rad51 HR inh – human RAD51 strand exchange inhibitors, primary screen, biochemical, fluorescence | hRad51 DNA strand exchange, fluorescence dequenching | inhibition, % at 10 µM | hit rate 0.085% among 200,000;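 active = inhibition above 40% at the single screening dose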;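 note: 0% = DMSO control wells and 100% = blanks with heterologous ssDNA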
Target sequence (Q06609 whole entry, looked up): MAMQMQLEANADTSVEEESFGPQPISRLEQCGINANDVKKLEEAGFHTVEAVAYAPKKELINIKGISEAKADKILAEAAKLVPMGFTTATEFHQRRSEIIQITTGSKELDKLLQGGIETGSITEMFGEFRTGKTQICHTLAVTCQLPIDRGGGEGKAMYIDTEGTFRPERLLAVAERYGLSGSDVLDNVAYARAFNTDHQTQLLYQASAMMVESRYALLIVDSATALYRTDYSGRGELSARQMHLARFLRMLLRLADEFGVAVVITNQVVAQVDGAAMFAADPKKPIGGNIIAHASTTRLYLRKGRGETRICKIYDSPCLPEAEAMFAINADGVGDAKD
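Test system – preformed human Rad51 ssDNA filaments · Reagent – Donor/quencher-labelled 47-bp dsDNA substrate · Incubation – 37 °C 15-min filament assembly, 30-min compound preincubation, 15-min exchange · Signal – FRET fluorescence dequenching, excitation 485 nm, emission 520 nm · Read-out – percent inhibition from fluorescence, normalised to plate control and blank means · Benchmarks – plate control and blank wells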
Measles CPE – compounds protecting cells from measles virus cytopathic effect, primary screen, measles RdRp inhibitor project, single point, MLSMR library, absorbance; Measles virus-infected cells, CPE protection; protection (pct of control), % at 4 µM; hit rate 1.5% among 140,000; AID 841, 2007; in the data active = protection mostly above about 24%, no sharp cut-off; inactive = mostly below about 26%
BB579 growth dn – growth inhibitors of yeast BB579 in restrictive medium, primary screen, yeast lifespan-shortening project, S. cerevisiae; OD615, 48 h; inhibition, % at 10 µM; hit rate 0.51% among 140,000;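 active = inhibition above a set limit, 3 SD over the mean compound inhibition, cut at about 44% in these data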
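Material: Saccharomyces cerevisiae DeaD strain BB579, replicative lifespan model yeast; buffer or medium: CSMM-D restrictive synthetic medium containing dextrose (glucose); compound: 10 µM single dose, DMSO 0.25%; timing: 48 h compound exposure at 30 °C after 4 h preincubation; signal: turbidity as optical density at 615 nm; benchmarks: positive control amphotericin B 10 µg/mL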
Arbovirus anti – antivirals against arbovirus infection, primary screen, cell-based, full library, 10K replicate subset; arbovirus infection cell-based antiviral screen; hit rate 0.37% among 200,000; inhibition, % at 10 µM; in the data active = inhibition above about 30%
Yeast life ext – compounds extending yeast replicative lifespan, primary screen, S. cerevisiae, OD615. S. cerevisiae growth with nicotinamide; deaD strain in restrictive glucose medium. inhibition of the nicotinamide effect, % at 10 µM. hit rate 0.68% among 130,000;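 active = inhibition above a set limit, placed 3 SD over the median of all compounds, cut at about 26% in these data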;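 note: 0% = nicotinamide-treated wells and 100% = cells grown without nicotinamide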
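Buffer or medium: CSMM-D glucose medium, restrictive; test system: modified budding yeast, DeaD strain; compound: single dose 10 µM compound, 0.25% DMSO; schedule: culture preincubation 4 h, compound exposure 48 h, both 30 °C; detection: optical density (absorbance) at 615 nm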
An asterisk follows results filed as active; / = no result shown. Most compounds without a hit are left out; they make up all but 2.4% or so of the library.

SMILES	HMGR II inh	Rad51 HR inh	Measles CPE	BB579 growth dn	Arbovirus anti	Yeast life ext
Cc1ccc(Nc2nnc(-c3ccc(N4CCOCC4)c([N+](=O)[O-])c3)c3ccccc23)cc1	-4	-5	35*	-42	-12	3
Cc1ccc(S(=O)(=O)/C(C#N)=C/c2c(N3CCC(C(N)=O)CC3)nc3ccccn3c2=O)cc1	11*	-2	6	-22	-4	-8
COc1ccc(NC(=O)C23CC4CC(C2)CC(c2ccc(C)cc2)(C4)C3)cc1	-8	5	25	-3	12	-5
COc1ccc(N2C(=O)C(CN3CCCCC3)C2c2ccccc2)cc1 (configuration not stated)	15*	0	/	/	-4	/
Cn1cnc([N+](=O)[O-])c1Oc1ccc2ccccc2c1	-6	-4	7	4	-4	-1
O=S(=O)(Nc1ccc(Cc2ccncc2)cc1)c1cccs1	-8	0	46*	-13	9	13
O=C(NCc1ccco1)c1cc(-c2cccs2)nc2ccccc12	-2	10	59*	-20	0	1
O=C(NCCc1ccccn1)C(F)(F)C(F)(F)C(F)(F)C(F)(F)C(F)(F)C(F)(F)C(F)(F)C(F)F	4	-3	21	-26	9	33*
CCOc1ccc(C(=O)Nc2cccc3ncccc23)cc1Br	-3	13	/	/	-2	/
COc1cc(OC)cc(-c2nnc(Nc3nc4c(F)cccc4s3)o2)c1	-4	4	13	-21	-18	-3
O=C(Nc1ccc2c(c1)OCO2)c1ccncc1	6	8	26*	-14	-4	-5
CC(CCn1cccn1)NC(=O)CCc1nnc(C2CCCCC2)o1 (configuration not stated)	-6	5	/	/	7	/
CCc1c(C)nc(Nc2nc(C)c3ccc(OC)cc3n2)[nH]c1=O	-1	-8	19	13	-15	-9
COC(=O)[C@H](Cc1ccccc1)NC(=O)O[C@@H]1C(=O)c2cc(OC)ccc2O[C@H]1c1ccc(OC)c(Br)c1	-2	/	5	-41	32*	5
CCN(CC(=O)NC(c1ccccc1)c1ccccc1)Cc1nc2ccccc2c(=O)[nH]1	0	0	21*	-26	-11	-24
CC1(c2ccccc2)NC(=O)N(Cc2ccc([N+](=O)[O-])cc2)C1=O (configuration not stated)	-8	-4	53*	-25	1	-2
COc1cc(OC)c2c3c(c(C4CCCCC4)nc2c1)CCC3	/	5	/	/	/	/
Cc1nn(C)c(C)c1NC(=O)CSc1nc(C2CC2)nc2c1cnn2-c1ccccc1	-6	3	62*	-1	-5	-31
Cc1[nH]c2ccc(Br)cc2c(=O)c1CN1CCCCC1	-7	-3	18	-12	11	-11
Cc1ccc(C)c(N2CCN(C(=O)C34CC5CC(C3)CC(n3nnc(C)n3)(C5)C4)CC2)c1	/	15	/	/	/	/
Cc1ccc(S(=O)(=O)CCSc2cccc(C(=O)Nc3ccccc3C(=O)O)c2)cc1	-2	/	37	-13	44*	-2
Cc1cc(NC(=O)c2cccc(F)c2)ncc1NC(=O)c1ccco1	-4	10	6	-9	-12	31*
COc1cc(NC(=O)c2cccc(Cl)c2)c(OC)cc1NC(=O)CN1CCOCC1	-6	-2	73*	-47	-14	-20
COc1cc(CN2CCCC(C(=O)c3ccccc3SC)C2)cc(OC)c1 (configuration not stated)	-7	16	/	/	-2	/
O=C1NC(=S)S/C1=C\c1ccc(SCc2ccco2)o1	13*	11	11	-40	18	3
SMILES	HMGR II inh	Rad51 HR inh	Measles CPE	BB579 growth dn	Arbovirus anti	Yeast life ext
NC(=O)C1CCN(C(=O)/C=C/c2ccco2)CC1	-2	/	20	-35	9	0
Cc1[nH][nH]c(=O)c1C(c1ccc(-c2cccc(Cl)c2)o1)c1c(C)[nH][nH]c1=O	/	4	/	/	/	/
CSc1nnc(-c2sc3cc(C(F)(F)F)cnc3c2-c2ccccc2)n1C	-1	6	3	-4	-11	-4
Cn1ccc(C(=O)Nc2ccc(Br)cc2Br)n1	-2	/	27	-50	-3	-7
CC(CN1CCN(Cc2ccccc2)CC1)OC(=O)c1ccco1 (configuration not stated)	/	-6	/	/	/	/
Cc1ccc(/C=N/NC(=O)Cn2nnc(N)n2)o1	/	0	/	/	/	/
CC1=C(C(=O)Nc2ccccc2)C(c2ccccc2[N+](=O)[O-])NC(=O)N1 (configuration not stated)	-3	6	/	/	-1	/
CCOC(=O)C1CCN(C(c2cc(OC)c(OC)c(OC)c2)c2sc3nc(C)nn3c2O)CC1 (configuration not stated)	4	-5	2	4	1	-6
Cc1ccc(S(=O)(=O)NC(CN2CCOCC2)=NCCNS(=O)(=O)c2ccccc2)cc1	-2	3	10	1	6	-9
CCOC(=O)c1sc(NC(C)=O)c(C(=O)OCC)c1C	-2	-3	7	-28	4	-16
CC1(CCc2ccccc2)NC(=S)N(c2ccc(Cl)cc2)N1 (configuration not stated)	-1	/	1	97*	-35	-9
CCOC(=O)/C(C#N)=C(\O)c1ccc(NC(=O)c2ccc([N+](=O)[O-])cc2)cc1	/	18	/	/	/	/
Cc1ccc(C(=O)N/C(=C\c2cccs2)C(=O)NCc2ccncc2)cc1	-7	-6	47*	-21	0	-5
O=C1NC2(CCc3ccccc3C2)C(=O)N1CCOc1cccc(Cl)c1 (configuration not stated)	-3	-31	23*	-42	-1	11
CC(=O)c1c(O)cc(C)n(Nc2nc(C)cc(C)n2)c1=O	0	-2	10	-18	-30	32*
CCN(CC)C(=O)CSC1=N/C(=C/c2ccco2)C(=O)N1c1ccc(OC)c(Cl)c1	-6	-11	12	-2	37*	0
O=C1CCCC2=C1C(c1ccncc1)c1c(nc(SCc3ccccc3Cl)[nH]c1=O)N2 (configuration not stated)	0	-3	7	-17	7	-9
Cc1ccc(NC(=O)Cn2cccc2)cc1Cl	1	4	2	9	3	-15
COc1ccc(CCn2c(=O)[nH]c3cc(C(=O)NCCCN4CCOCC4)ccc3c2=O)cc1OC	/	18	/	/	/	/
CSc1nsc(/C=C/Nc2ccc(O)cc2C)c1C#N	1	-26	/	/	-19	/
COc1cccc(C2=NN(C(=O)c3cccs3)C(O)(C(F)(F)F)C2)c1 (configuration not stated)	-4	24	/	/	6	/
CC(=O)c1ccc(N2CCN(C(=O)CCS(=O)(=O)c3ccc(C)cc3)CC2)cc1	0	-6	47*	-22	2	-4
Cc1cccc(C)c1OCC(=O)Nn1c(=O)[nH]c2ccccc2c1=O	11*	11	/	/	-2	/
NNC(=O)c1ccc(COc2ccc3c(c2)CCC3)o1	-8	-3	14	91*	-14	-9
O=c1c2cccc3c2c(nn1CN1CCOCC1)-c1ccccc1-3	-1	1	59*	93*	-18	-19
COc1ccc(/C=C/C(=O)Nc2nc(C)c(C(=O)N(C)C)s2)cc1OC	1	/	13	-15	-2	-1
